Screening data: PubChem BioAssay, several laboratories
MT1-MMP act inh: MT1-MMP (human) activation inhibition | P50281 | 360,000 compounds, 0.061% hits | HT1080 RFP-PRO-GFP cells, GFP/RFP ratio fluorescence, overnight; percent of plate control window, DMSO zero | GFP/RFP ratio change, % at 20 µM;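 active = GFP/RFP ratio change of at least 30% with cell ATP level not reduced by more than half and red fluorescence within 50% of control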
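Material: RFP-PRO-GFP reporter HT1080 cells. Dosing: single-point 20 µM compound, 1% DMSO. Controls: DMSO and RFP-L50D-GFP cell wells. Timing: cells overnight before dosing, compound overnight, 37 °C, 5% CO2. Measure: GFP/RFP fluorescence ratio.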
DAGLB inhibitor: blocks human DAGLB lipase activity. inhibition, % at 5.17 µM. 340,000 compounds, 0.059% hits. AID 504411. HEK293T DAGLB membrane lysate, EnzChek fluorogenic substrate; in the data active = inhibition above about 34%;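 also: 0% = enzyme with vehicle and 100% = wells lacking enzyme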
Target sequence (Q8NCG7 whole entry, looked up): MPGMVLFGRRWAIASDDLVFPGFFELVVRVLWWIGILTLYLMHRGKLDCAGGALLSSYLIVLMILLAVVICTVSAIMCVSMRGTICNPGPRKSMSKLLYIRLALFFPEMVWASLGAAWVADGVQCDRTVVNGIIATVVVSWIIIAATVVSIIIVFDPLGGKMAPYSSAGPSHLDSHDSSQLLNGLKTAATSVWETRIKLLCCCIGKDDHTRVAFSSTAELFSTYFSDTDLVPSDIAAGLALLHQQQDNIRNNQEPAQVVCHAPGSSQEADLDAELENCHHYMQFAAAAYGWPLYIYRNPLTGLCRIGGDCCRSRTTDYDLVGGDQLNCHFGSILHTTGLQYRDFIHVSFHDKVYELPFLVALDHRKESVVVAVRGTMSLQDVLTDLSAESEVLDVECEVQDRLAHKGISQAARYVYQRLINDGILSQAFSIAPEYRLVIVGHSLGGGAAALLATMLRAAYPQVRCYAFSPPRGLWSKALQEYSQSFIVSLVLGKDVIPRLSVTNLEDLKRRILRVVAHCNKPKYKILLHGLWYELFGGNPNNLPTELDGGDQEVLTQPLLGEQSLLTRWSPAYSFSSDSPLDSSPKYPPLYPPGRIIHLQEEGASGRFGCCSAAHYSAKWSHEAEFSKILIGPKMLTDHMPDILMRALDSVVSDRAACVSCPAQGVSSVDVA
iPSC survival up: enhancers of human iPSC single-cell survival. hiPSC single-cell survival, ATPlite luminescence; 100% = ROCK inhibitor wells, 0% = DMSO. survival enhancement, % at 20 µM. 360,000 compounds, 0.044% hits. AID 602274; in the data active = survival enhancement above about 18%;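 also: cells exposed to compounds for 16 hours before the ATP read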
rRNA inh HTS: selective bacterial rRNA inhibition in E. coli. E. coli WT GFP vs humanized-ribosome RFP mutants, fluorescence, 24 h; hits give low values; DMSO median 0, no signal -100. GFP signal change (wild-type ribosome), % (no concentration beside the values). 350,000 compounds, 1.6% hits;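 active = significant combined selectivity score with lowered wild-type GFP, culture density cut under 30%, mutant RFP and density less affected; inactive = any of these conditions unmet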
SKN-1 block: C. elegans SKN-1 inhibition; 360,000 compounds, 0.49% hits; inhibition, % at 21.8 µM; C. elegans VP596 Pgst-4::GFP/RFP ratio, acrylamide-induced, 24 h;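 active = interference check ratio from 0.5 to 1.5 plus GFP to RFP signal ratio inhibition reaching or exceeding a fixed threshold, cut at about 30% in these data, passing the limit was not always enough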
Cneo AK release: Cryptococcus neoformans lysis via adenylate kinase release; C. neoformans lysis, adenylate kinase release luminescence, 4 h; normalised: neutral wells 0, clomiphene wells 100; lysis activity, % at 15 µM; 360,000 compounds, 0.2% hits; AID 651654;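 active = mean lysis activity across replicates of at least 80%, whatever share of replicates individually reach that level; inactive = mean lysis activity below 80%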
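Material: C. neoformans cells; Schedule: 4 h static compound exposure, 37 °C, read 1 h post-reagent; Measured by: adenylate kinase release luminescence; Read-out: signal increase indicating cell lysis; Controls: Clomiphene as positive lysis control.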
* marks the source's active call; other numbers are inactive results. Shown are actives, neighbours in structure and some others; about 1.8% of the full set was active somewhere.

Screening C[C@@H]1CN([C@H](C)CO)C(=O)c2cc(NC(=O)CCC(F)(F)F)ccc2O[C@@H]1CN(C)Cc1ccc2c(c1)OCO2 returned rRNA inh HTS 2.7 and Cneo AK release -3.0.
CCC(CC)C(=O)NCCc1cc2ccc(C)cc2[nH]c1=O was read as MT1-MMP act inh 4.1, DAGLB inhibitor -2.0, iPSC survival up -0.3, rRNA inh HTS -14.2*, SKN-1 block 14.1 and Cneo AK release -1.3.
CC1=NOC(=O)/C1=C\c1ccc(-c2ccc(Br)cc2)o1 was read as MT1-MMP act inh -18.4, DAGLB inhibitor 21.8, iPSC survival up -2.0, rRNA inh HTS -9.9 and SKN-1 block -1.9.
Screening COC(=O)c1sc(N2C(=O)C(=O)/C(=C(/O)c3ccccc3)C2c2ccco2)nc1C (stereo not drawn) returned MT1-MMP act inh 2.9, DAGLB inhibitor 8.2, iPSC survival up -0.8, rRNA inh HTS -34.2* and SKN-1 block -5.6.
For COC(=O)c1nn(-c2ccccc2)c(Sc2ccc(Br)cc2)c1/C=N/O the results were MT1-MMP act inh 0.6, DAGLB inhibitor -2.8, iPSC survival up -6.9, rRNA inh HTS -19.9*, SKN-1 block -23.0 and Cneo AK release -0.4.
Cc1cc(C)cc(C(=O)Nc2ccc(N3CCCC3)cc2)c1 was read as MT1-MMP act inh -0.6, DAGLB inhibitor 9.8, iPSC survival up -0.1, rRNA inh HTS -29.9* and SKN-1 block 6.5.
`O=C(NNC(=O)c1ccccc1-n1cccc1)c1ccc(Cl)cc1` gave MT1-MMP act inh 6.0, DAGLB inhibitor -0.6, iPSC survival up 0.7, SKN-1 block 37.0* and Cneo AK release 35.7.
Screening O=C(COC(=O)CCCC1=NS(=O)(=O)c2ccccc2N1)Nc1ccccc1 returned MT1-MMP act inh 0.6, DAGLB inhibitor 1.3, iPSC survival up -0.4, rRNA inh HTS -3.5, SKN-1 block 7.1 and Cneo AK release -1.2.
For CN1CCN(CCCNC(=O)c2ccc(/C=C3\Oc4ccccc4N(Cc4ccccc4F)C3=O)cc2)CC1 the results were MT1-MMP act inh 4.1, DAGLB inhibitor 0.2, iPSC survival up -0.3, rRNA inh HTS 4.7, SKN-1 block -5.9 and Cneo AK release 107.7*.
For CCC(=O)N/N=C/c1ccc(-c2ccc([N+](=O)[O-])cc2)o1 the results were MT1-MMP act inh 2.5, DAGLB inhibitor -0.3, iPSC survival up -0.1, rRNA inh HTS 10.7, SKN-1 block -2.0 and Cneo AK release -1.9.
CCOc1ccc(NC(=O)COC(=O)C2CC2C)cc1 (stereo not drawn) was read as MT1-MMP act inh 0.7, DAGLB inhibitor -1.2, iPSC survival up 3.9, rRNA inh HTS 13.2 and SKN-1 block 7.6.
CC(=O)N1[C@@H](CO)[C@H](c2ccc(-c3ccccc3)cc2)[C@@H]1CNC(=O)C1CC1 was read as rRNA inh HTS 0.7 and Cneo AK release 95.1*.
`COc1ccc(NC(=O)c2cccs2)cc1NC(=O)c1ccco1` gave MT1-MMP act inh 11.5, DAGLB inhibitor -1.6, iPSC survival up 0.5, SKN-1 block -1.9 and Cneo AK release 1.4.
N#C/C(=C\c1c[nH]c2ccccc12)C(=O)NC1CCCC1 was read as MT1-MMP act inh 2.7, DAGLB inhibitor -2.7, iPSC survival up -0.1, rRNA inh HTS -35.5*, SKN-1 block -1.1 and Cneo AK release 0.3.
Cc1ccc(NC(=O)c2cc(C)n(-c3ccccc3)c2C)cc1 was read as MT1-MMP act inh -1.0, DAGLB inhibitor -1.3, iPSC survival up -2.8, rRNA inh HTS -17.9, SKN-1 block 0.4 and Cneo AK release -13.1.
For CC(C)(C)c1ccc(/C=N/Nc2ccc(C(=O)O)cc2)cc1 the results were MT1-MMP act inh 1.5, DAGLB inhibitor 5.2, iPSC survival up 1.2, rRNA inh HTS 0.5, SKN-1 block 7.7 and Cneo AK release -8.4.
Cn1c(=O)n(Cc2ccc(Br)cc2)c2ccccc21 was read as MT1-MMP act inh -3.0, DAGLB inhibitor 1.4, iPSC survival up -0.3, rRNA inh HTS -47.5* and SKN-1 block -5.0.
For O=C(CCC(=O)Nc1ccc(F)cc1)N/N=C/c1ccccc1O the results were MT1-MMP act inh 5.0, DAGLB inhibitor 1.5, iPSC survival up -1.3, rRNA inh HTS 14.0 and SKN-1 block -1.9.
